Test results as given in ChEMBL document CHEMBL4706601, “The endocannabinoid system dual-target ligand N-cycloheptyl-1,2-dihydro-5-bromo-1-(4-fluorobenzyl)-6-methyl-2-oxo-pyridine-3-carboxamide improves disease severity in a mouse model of multiple sclerosis” (Eur J Med Chem, 2020).

Columns and labels:
[1] = target: T1, Lysophosphatidylserine lipase ABHD12 (Homo sapiens, UniProt Q8N2K0); test: Inhibition of human ABHD12 expressed in HEK293 cells using 2-OG as substrate preincubated for 30 mins followed by substrate addition and measured after 5 mins by liquid scintillation spectroscopy; format: cell-based
T1 sequence (Q8N2K0 whole entry): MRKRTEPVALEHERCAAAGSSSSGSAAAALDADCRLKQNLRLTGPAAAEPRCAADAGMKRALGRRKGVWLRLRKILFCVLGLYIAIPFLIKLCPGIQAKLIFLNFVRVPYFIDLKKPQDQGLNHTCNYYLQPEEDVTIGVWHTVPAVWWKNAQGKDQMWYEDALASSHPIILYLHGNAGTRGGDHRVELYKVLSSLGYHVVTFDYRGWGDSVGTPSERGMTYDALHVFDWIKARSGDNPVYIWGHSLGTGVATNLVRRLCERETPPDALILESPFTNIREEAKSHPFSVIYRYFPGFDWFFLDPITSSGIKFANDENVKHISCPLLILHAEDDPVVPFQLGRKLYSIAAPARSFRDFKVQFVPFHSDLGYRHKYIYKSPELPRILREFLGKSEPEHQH
Outline: (§1)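 Homogenates (40 µg) from HEK293 stably expressing hABHD6 or hABHD12 pre-incubated with compound 30 min at 37 °C in […], 0.1% BSA, pH 7.6; then 10 μM 2-OG for 5 min at 37 °C. Aqueous phase tritium counted after CHCl3:MeOH stop; no-enzyme blanks and non-transfected HEK293 hydrolysis subtracted. Controls WWL70 10 μM, THL 20 μM.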

[2] = target: T2, Fatty-acid amide hydrolase 1 (Homo sapiens, UniProt O00519); test: Inhibition of FAAH in human U937 cells using [ethanolamine-1-3H]AEA as substrate preincubated for 15 mins followed by substrate addition and measured after 15 mins by liquid scintillation spectroscopy; format: cell-based, U-937
T2 sequence (O00519 whole entry): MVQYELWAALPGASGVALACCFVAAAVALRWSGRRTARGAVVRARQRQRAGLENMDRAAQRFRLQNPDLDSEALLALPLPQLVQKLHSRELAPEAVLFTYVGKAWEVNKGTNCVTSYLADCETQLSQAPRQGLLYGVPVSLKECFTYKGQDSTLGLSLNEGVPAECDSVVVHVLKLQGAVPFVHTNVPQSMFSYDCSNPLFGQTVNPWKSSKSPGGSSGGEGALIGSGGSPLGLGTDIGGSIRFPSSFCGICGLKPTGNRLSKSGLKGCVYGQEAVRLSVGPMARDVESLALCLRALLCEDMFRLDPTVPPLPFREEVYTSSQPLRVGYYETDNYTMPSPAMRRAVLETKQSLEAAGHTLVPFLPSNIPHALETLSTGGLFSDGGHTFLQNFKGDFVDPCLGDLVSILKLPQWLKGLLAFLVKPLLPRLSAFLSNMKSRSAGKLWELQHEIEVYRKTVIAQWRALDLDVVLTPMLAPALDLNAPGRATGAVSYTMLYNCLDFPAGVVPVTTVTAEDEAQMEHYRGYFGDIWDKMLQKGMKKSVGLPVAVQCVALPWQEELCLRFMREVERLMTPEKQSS
Outline: (§2)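 Intact U937 cells, 10^6 per condition, pre-incubated with compound 15 min at 37 °C with shaking (screen at 10 μM; full curves for hits). Substrate: 1 μM AEA with 1 nM [3H]AEA (FAAH) or 10 μM 2-OG with 5 nM [3H]2-OG (MAGL), 15 min at 37 °C. Stopped with CHCl3:MeOH 1:1, aqueous tritium counted; mean ± SD, ≥3 experiments in triplicate.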

[3] = target: T3, Monoacylglycerol lipase ABHD6 (Homo sapiens, UniProt Q9BV23); test: Inhibition of human ABHD6 expressed in HEK293 cells using 2-OG as substrate preincubated for 30 mins followed by substrate addition and measured after 5 mins by liquid scintillation spectroscopy; format: cell-based; outline: as §1
T3 sequence (Q9BV23 whole entry): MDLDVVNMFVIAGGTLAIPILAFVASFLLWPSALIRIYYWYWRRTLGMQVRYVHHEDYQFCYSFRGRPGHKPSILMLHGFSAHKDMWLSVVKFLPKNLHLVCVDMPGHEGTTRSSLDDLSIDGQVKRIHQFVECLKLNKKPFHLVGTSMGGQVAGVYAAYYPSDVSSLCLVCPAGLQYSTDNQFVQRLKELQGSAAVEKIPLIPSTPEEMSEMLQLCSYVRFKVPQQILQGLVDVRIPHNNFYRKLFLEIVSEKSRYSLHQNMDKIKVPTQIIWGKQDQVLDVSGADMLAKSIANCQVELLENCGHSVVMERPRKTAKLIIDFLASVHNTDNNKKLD

[4] = target: T4, Cannabinoid receptor 1 (Homo sapiens, UniProt P21554); test: Partial agonist activity at human CB1R expressed in CHO cell membranes after 90 mins by [35S]GTPgammaS assay; format: functional, Membrane
Outline: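 Membranes from CHO cells stably expressing hCB1 (10 µg), in 50 mM Tris-HCl, 3 mM MgCl2, 0.2 mM EDTA, 100 mM NaCl, 0.5% fatty-acid-free BSA, pH 7.4, with 10 µM GDP and 0.1 nM [35S]GTPγS. Compounds added at several concentrations. Incubated 90 min at 30 °C, then rapid filtration and radioactivity counting. Non-specific binding measured with 10 µM GTPγS.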

[5] = target: T5, Monoglyceride lipase (Homo sapiens, UniProt Q99685); test: Inhibition of MAGL in human U937 cells using [glycerol-1,2,3-3H]2-OG as substrate preincubated for 15 mins followed by substrate addition and measured after 15 mins by liquid scintillation spectroscopy; format: cell-based, U-937; outline: as §2
T5 sequence (Q99685 whole entry): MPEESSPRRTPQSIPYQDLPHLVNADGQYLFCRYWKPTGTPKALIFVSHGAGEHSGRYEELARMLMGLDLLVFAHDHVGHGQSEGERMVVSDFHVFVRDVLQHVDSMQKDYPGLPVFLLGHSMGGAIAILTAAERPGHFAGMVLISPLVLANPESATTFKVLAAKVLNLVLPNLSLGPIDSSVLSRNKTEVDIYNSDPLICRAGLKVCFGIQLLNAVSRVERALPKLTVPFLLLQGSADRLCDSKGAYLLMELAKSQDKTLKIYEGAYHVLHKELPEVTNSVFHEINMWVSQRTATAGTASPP

[6] = target: T4, Cannabinoid receptor 1; test: Displacement of [3H]CP55940 from recombinant human CB1R expressed in CHO cell membranes incubated for 90 mins; parameters: species or system Membrane
[7] = target: T6, Cannabinoid receptor 2 (Homo sapiens, UniProt P34972); test: Inverse agonist activity at human CB2R expressed in CHO cell membranes after 90 mins by [35S]GTPgammaS assay; format: functional, Membrane
Outline: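 In-house CHO membranes expressing hCB1 or hCB2 (10 µg) in 50 mM Tris-HCl, 3 mM MgCl2, 0.2 mM EDTA, 100 mM NaCl, 0.5% fatty-acid-free BSA, pH 7.4, with 10 μM GDP and 0.1 nM [35S]GTPγS. Incubated 90 min at 30 °C; antagonist pre-incubated 30 min. Nonspecific binding with 10 μM GTPγS; bound label by filtration and counting; ≥3 experiments in triplicate.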

[8] = target: T6, Cannabinoid receptor 2; test: Displacement of [3H]CP55940 from recombinant human CB2R expressed in CHO cell membranes incubated for 90 mins; parameters: species or system Membrane

T4 sequence (P21554 whole entry): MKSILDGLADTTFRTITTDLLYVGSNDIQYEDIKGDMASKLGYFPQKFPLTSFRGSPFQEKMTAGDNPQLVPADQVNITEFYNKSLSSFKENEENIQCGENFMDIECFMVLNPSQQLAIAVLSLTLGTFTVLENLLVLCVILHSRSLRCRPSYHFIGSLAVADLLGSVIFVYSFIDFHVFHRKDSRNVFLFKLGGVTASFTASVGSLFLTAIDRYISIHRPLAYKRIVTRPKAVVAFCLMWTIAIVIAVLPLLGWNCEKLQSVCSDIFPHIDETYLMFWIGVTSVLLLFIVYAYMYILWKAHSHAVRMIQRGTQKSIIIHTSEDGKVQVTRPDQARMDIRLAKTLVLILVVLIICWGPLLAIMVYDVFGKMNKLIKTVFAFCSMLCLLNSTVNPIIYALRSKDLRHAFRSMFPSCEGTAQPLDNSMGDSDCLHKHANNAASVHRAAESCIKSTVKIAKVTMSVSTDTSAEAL
T6 sequence (P34972 whole entry): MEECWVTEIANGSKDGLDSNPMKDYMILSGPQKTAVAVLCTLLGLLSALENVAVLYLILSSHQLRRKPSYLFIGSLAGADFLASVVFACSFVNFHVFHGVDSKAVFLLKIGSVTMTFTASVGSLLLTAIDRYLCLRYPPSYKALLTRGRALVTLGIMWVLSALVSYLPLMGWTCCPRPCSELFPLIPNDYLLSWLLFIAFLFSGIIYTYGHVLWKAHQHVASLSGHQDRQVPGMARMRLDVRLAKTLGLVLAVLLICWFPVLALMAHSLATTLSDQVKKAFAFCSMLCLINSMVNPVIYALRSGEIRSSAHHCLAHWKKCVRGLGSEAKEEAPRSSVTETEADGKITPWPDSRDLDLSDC

Cc1c(-c2ccc(F)cc2)cc(C(=O)NC2CCCCCC2)c(=O)n1Cc1ccc(F)cc1
IC50 [1]: 600 nM | IC50 [2]: 530 nM | IC50 [3]: > 10000 nM | EC50 [4]: 120 nM | IC50 [5]: > 10000 nM | Ki [6]: 49.3 nM | EC50 [7]: 6.45 nM | Ki [8]: 28.9 nM
